Assay results taken from ChEMBL document CHEMBL1126822, “7 alpha-Methyl- and 11 beta-ethoxy-substitution of [125I]-16 alpha-iodoestradiol: effect on estrogen receptor-mediated target tissue uptake” (J Med Chem, 1993).

Columns and labels:
Rattus norvegicus [1] = test: Tissue uptake (fat) of [125I]- after administration of [125I]-labeled compound to immature female rats (n=3) in the absence of 60 microg coinjected estradiol after 0.5 hours; format: ADME, organism-based; conditions: in vivo
Procedure, shortened: (§1)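 Immature female Fischer rats, 24 days old, 55-60 g, unanesthetized in retention cages, given HPLC-purified 125I-labeled steroid (3 μCi, 111 kBq) via lateral tail vein in 200 μL of 9% ethanol-saline with 1% Tween-80. The blocking group was coinjected with 60 μg unlabeled estradiol and sampled at 1 h. Animals were killed under ether at 0.5-24 h. Tissues were KCl-washed, blotted, weighed and gamma-counted. Results are % ID/g, with variation as small-sample-corrected %CV.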

Rattus norvegicus [2] = test: Tissue uptake (fat) of [125I]- after administration of [125I]-labeled compound to immature female rats (n=3) in the absence of 60 microg coinjected estradiol after 24 hours; format: ADME, organism-based; conditions: in vivo; procedure, shortened: as §1
Rattus norvegicus [3] = test: Tissue uptake (fat) of [125I]- after administration of [125I]-labeled compound to immature female rats (n=3) in the presence of 60 microg coinjected estradiol after 1 hour; format: ADME, organism-based; conditions: in vivo; procedure, shortened: as §1
Rattus norvegicus [4] = test: Tissue uptake (kidneys) of [125I]- after administration of [125I]-labeled compound to immature female rats (n=3) in the presence of 60 microg coinjected estradiol after 1 hour; format: ADME, organism-based, Kidney; conditions: in vivo; procedure, shortened: as §1
Rattus norvegicus [5] = test: Tissue uptake (kidneys) of [125I]- after administration of [125I]-labeled compound to immature female rats (n=5) in the absence of 60 microg coinjected estradiol after 1 hour; format: ADME, organism-based, Kidney; conditions: in vivo; procedure, shortened: as §1
Rattus norvegicus [6] = test: Tissue uptake (liver) of [125I]- after administration of [125I]-labeled compound to immature female rats (n=3) in the absence of 60 microg coinjected estradiol after 0.5 hours; format: ADME, organism-based; conditions: in vivo; procedure, shortened: as §1
Rattus norvegicus [7] = test: Tissue uptake (liver) of [125I]- after administration of [125I]-labeled compound to immature female rats (n=3) in the presence of 60 microg coinjected estradiol after 1 hour; format: ADME, organism-based; conditions: in vivo; procedure, shortened: as §1
Rattus norvegicus [8] = test: Tissue uptake (liver) of [125I]- after administration of [125I]-labeled compound to immature female rats (n=4) in the absence of 60 microg coinjected estradiol after 2 hours; format: ADME, organism-based; conditions: in vivo; procedure, shortened: as §1
Rattus norvegicus [9] = test: Tissue uptake (liver) of [125I]- after administration of [125I]-labeled compound to immature female rats (n=5) in the absence of 60 microg coinjected estradiol after 1 hour; format: ADME, organism-based; conditions: in vivo; procedure, shortened: as §1
Rattus norvegicus [10] = test: Tissue uptake (lungs) of [125I]- after administration of [125I]-labeled compound to immature female rats (n=3) in the presence of 60 microg coinjected estradiol after 1 hour; format: ADME, organism-based; conditions: in vivo; procedure, shortened: as §1
Rattus norvegicus [11] = test: Tissue uptake (lungs) of [125I]- after administration of [125I]-labeled compound to immature female rats (n=4) in the absence of 60 microg coinjected estradiol after 2 hours; format: ADME, organism-based; conditions: in vivo; procedure, shortened: as §1
Rattus norvegicus [12] = test: Tissue uptake (lungs) of [125I]- after administration of [125I]-labeled compound to immature female rats (n=4) in the absence of 60 microg coinjected estradiol after 5 hours; format: ADME, organism-based; conditions: in vivo; procedure, shortened: as §1
Rattus norvegicus [13] = test: Tissue uptake (thyroid) of [125I]- after administration of [125I]-labeled compound to immature female rats (n=3) in the absence of 60 microg coinjected estradiol after 0.5 hours; format: ADME, organism-based, Thyroid gland; conditions: in vivo
Procedure, shortened: (§2)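 Immature female Fischer rats, 24 days old, 55-60 g, unanesthetized in retention cages, got HPLC-purified n.c.a. 125I-labeled steroid (3 μCi, 111 kBq) by lateral tail vein. Dose was given in 200 μL saline with 9% ethanol and 1% Tween-80. Deep ether anesthesia, axillary artery cut; tissues KCl-washed, blotted, weighed, gamma-counted as % ID/g; variation as small-sample-corrected %CV.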

Rattus norvegicus [14] = test: Tissue uptake (spleen) of [125I]- after administration of [125I]-labeled compound to immature female rats (n=5) in the absence of 60 microg coinjected estradiol after 1 hour; format: ADME, organism-based; conditions: in vivo; procedure, shortened: as §2
Rattus norvegicus [15] = test: Tissue uptake (uterus) of [125I]- after administration of [125I]-labeled compound to immature female rats (n=4) in the absence of 60 microg coinjected estradiol after 5 hours; format: ADME, organism-based; conditions: in vivo; procedure, shortened: as §2
Rattus norvegicus [16] = test: Tissue uptake (plasma) of [125I]- after administration of [125I]-labeled compound to immature female rats (n=3) in the absence of 60 microg coinjected estradiol after 0.5 hours; format: ADME, organism-based; conditions: in vivo; procedure, shortened: as §1
Rattus norvegicus [17] = test: Tissue uptake (plasma) of [125I]- after administration of [125I]-labeled compound to immature female rats (n=3) in the absence of 60 microg coinjected estradiol after 24 hours; format: ADME, organism-based; conditions: in vivo; procedure, shortened: as §1
Rattus norvegicus [18] = test: Tissue uptake (blood) of [125I]- after administration of [125I]-labeled compound to immature female rats (n=4) in the absence of 60 microg coinjected estradiol after 2 hours; format: ADME, organism-based; conditions: in vivo; procedure, shortened: as §1
Rattus norvegicus [19] = test: Tissue uptake (blood) of [125I]- after administration of [125I]-labeled compound to immature female rats (n=5) in the absence of 60 microg coinjected estradiol after 1 hour; format: ADME, organism-based; conditions: in vivo; procedure, shortened: as §1
Rattus norvegicus [20] = test: Tissue uptake (plasma) of [125I]- after administration of [125I]-labeled compound to immature female rats (n=3) in the presence of 60 microg coinjected estradiol after 1 hour; format: ADME, organism-based; conditions: in vivo; procedure, shortened: as §1
Rattus norvegicus [21] = test: Tissue uptake (blood) of [125I]- after administration of [125I]-labeled compound to immature female rats (n=3) in the absence of 60 microg coinjected estradiol. (24 hours after injection) (% coefficient of variation); format: ADME, organism-based; conditions: in vivo; procedure, shortened: as §1
[22] = target: Estrogen receptor (Mus musculus) (UniProt O08537+P19785); test: Binding affinity at murine estrogen receptor by [3H]estradiol displacement.; format: protein assay
Procedure, shortened: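 Competitive binding in murine uterine cytoplasmic extracts, incubated 18 h at 0-4 °C with 20 nM [3H]estradiol, with or without competing steroids from 2 nM to 20 μM. RBA = 100 × ratio of competitor to unlabeled estradiol concentration giving 50% competition of specific [3H]estradiol binding. Mean of three experiments with SD.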

Rattus norvegicus [23] = test: Tissue uptake (spleen) of [125I]- after administration of [125I]-labeled compound to immature female rats (n=3) in the presence of 60 microg coinjected estradiol after 1 hour; format: ADME, organism-based; conditions: in vivo; procedure, shortened: as §2
Rattus norvegicus [24] = test: Tissue uptake (kidneys) of [125I]- after administration of [125I]-labeled compound to immature female rats (n=4) in the absence of 60 microg coinjected estradiol and 5 hours; format: ADME, organism-based, Kidney; conditions: in vivo; procedure, shortened: as §1
Rattus norvegicus [25] = test: Tissue uptake (brain) of [125I]- after administration of [125I]-labeled compound to immature female rats (n=3) in the absence of 60 microg coinjected estradiol after 0.5 hours; format: ADME, organism-based; conditions: in vivo; procedure, shortened: as §1
Rattus norvegicus [26] = test: Tissue uptake (brain) of [125I]- after administration of [125I]-labeled compound to immature female rats (n=3) in the absence of 60 microg coinjected estradiol after 24 hours; format: ADME, organism-based; conditions: in vivo; procedure, shortened: as §1
Rattus norvegicus [27] = test: Tissue uptake (brain) of [125I]- after administration of [125I]-labeled compound to immature female rats (n=4) in the absence of 60 microg coinjected estradiol after 2 hours; format: ADME, organism-based; conditions: in vivo; procedure, shortened: as §1
Rattus norvegicus [28] = test: Tissue uptake (uterus) of [125I]- after administration of [125I]-labeled compound to immature female rats (n=3) in the absence of 60 microg coinjected estradiol after 0.5 hours; format: ADME, organism-based; conditions: in vivo; procedure, shortened: as §2
Rattus norvegicus [29] = test: Tissue uptake (blood) of [125I]- after administration of [125I]-labeled compound to immature female rats (n=3) in the absence of 60 microg coinjected estradiol after 24 hours; format: ADME, organism-based; conditions: in vivo; procedure, shortened: as §1

Chain of Estrogen receptor (Mus musculus) (O08537 whole entry, looked up): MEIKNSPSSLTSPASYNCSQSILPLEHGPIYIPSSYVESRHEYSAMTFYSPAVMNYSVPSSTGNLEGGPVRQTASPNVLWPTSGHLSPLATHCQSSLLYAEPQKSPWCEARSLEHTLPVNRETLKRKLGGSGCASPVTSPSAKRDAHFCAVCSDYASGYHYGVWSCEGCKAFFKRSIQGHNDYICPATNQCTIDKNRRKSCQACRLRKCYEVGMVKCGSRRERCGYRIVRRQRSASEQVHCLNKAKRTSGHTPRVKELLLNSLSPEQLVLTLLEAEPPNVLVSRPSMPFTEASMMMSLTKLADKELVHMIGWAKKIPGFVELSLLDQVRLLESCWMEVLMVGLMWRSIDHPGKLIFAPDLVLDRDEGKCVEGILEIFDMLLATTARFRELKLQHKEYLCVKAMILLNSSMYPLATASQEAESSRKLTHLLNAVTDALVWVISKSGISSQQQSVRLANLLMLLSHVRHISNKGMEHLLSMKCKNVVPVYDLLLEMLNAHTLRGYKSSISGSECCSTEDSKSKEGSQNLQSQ
Chain of Estrogen receptor (Mus musculus) (P19785 whole entry, looked up): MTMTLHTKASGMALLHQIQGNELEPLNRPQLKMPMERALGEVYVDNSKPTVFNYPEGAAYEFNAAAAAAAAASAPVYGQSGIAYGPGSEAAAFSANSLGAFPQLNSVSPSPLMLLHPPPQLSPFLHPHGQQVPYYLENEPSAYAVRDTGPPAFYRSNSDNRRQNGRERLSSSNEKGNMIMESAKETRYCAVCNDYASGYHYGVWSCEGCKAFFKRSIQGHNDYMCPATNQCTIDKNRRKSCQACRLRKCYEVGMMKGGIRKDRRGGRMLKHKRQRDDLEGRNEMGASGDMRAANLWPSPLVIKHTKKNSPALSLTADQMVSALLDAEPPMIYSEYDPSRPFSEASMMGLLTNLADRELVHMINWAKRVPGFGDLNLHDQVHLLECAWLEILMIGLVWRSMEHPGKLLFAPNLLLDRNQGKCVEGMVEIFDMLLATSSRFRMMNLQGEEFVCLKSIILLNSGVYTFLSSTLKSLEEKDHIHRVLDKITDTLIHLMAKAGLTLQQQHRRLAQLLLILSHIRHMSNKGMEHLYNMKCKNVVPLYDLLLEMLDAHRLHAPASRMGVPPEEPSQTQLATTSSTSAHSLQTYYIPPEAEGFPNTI

| SMILES | ID/g (Rattus norvegicus [1]) | ID/g (Rattus norvegicus [2]) | ID/g (Rattus norvegicus [3]) | ID/g (Rattus norvegicus [4]) | ID/g (Rattus norvegicus [5]) | ID/g (Rattus norvegicus [6]) | ID/g (Rattus norvegicus [7]) | ID/g (Rattus norvegicus [8]) | ID/g (Rattus norvegicus [9]) | ID/g (Rattus norvegicus [10]) | ID/g (Rattus norvegicus [11]) | ID/g (Rattus norvegicus [12]) | ID/g (Rattus norvegicus [13]) | ID/g (Rattus norvegicus [14]) | ID/g (Rattus norvegicus [15]) | ID/g (Rattus norvegicus [18]) | ID/g (Rattus norvegicus [19]) | relative binding affinity (RBA) [22] | ID/g (Rattus norvegicus [23]) | further results |
| --- | --- | --- | --- | --- | --- | --- | --- | --- | --- | --- | --- | --- | --- | --- | --- | --- | --- | --- | --- | --- |
| C[C@@H]1Cc2cc(O)ccc2[C@H]2CC[C@]3(C)[C@@H](O)[C@H](I)C[C@H]3[C@H]12 | 2.2% | 0.03% | 1.64% | 0.51% | 0.83% | 1.94% | 1.09% | 1.09% | 1.26% | 0.43% | 0.32% | 0.19% | 40.33% | 0.43% | 3.86% | 0.32% | 0.38% | 55.2 | 0.43% | ID/g (Rattus norvegicus [16]): 0.68%; ID/g (Rattus norvegicus [17]): 0.04%; ID/g (Rattus norvegicus [20]): 0.51%; ID/g (Rattus norvegicus [21]): 0.03% |
| CCO[C@H]1C[C@]2(C)[C@@H](O)[C@H](I)C[C@H]2[C@@H]2CCc3cc(O)ccc3[C@H]21 | 2.47% | 0.15% | 1.63% | 1.61% | 1.83% | 5.91% | 4.5% | 3.24% | 3.48% | 1.18% | 1.01% | 0.76% | 105.65% | 1.49% | 7.76% | 0.89% | 1.01% | 16.5 | 1.6% | ID/g (Rattus norvegicus [24]): 0.91%; ID/g (Rattus norvegicus [25]): 0.68%; ID/g (Rattus norvegicus [26]): 0.04%; ID/g (Rattus norvegicus [27]): 0.25%; ID/g (Rattus norvegicus [28]): 7.85%; ID/g (Rattus norvegicus [29]): 0.17% |
